Results gathered from unrelated publications.
Compare with care: the assays were run in different laboratories.
HTR2C: 5-hydroxytryptamine receptor 2C (HTR2C, Homo sapiens, UniProt P28335)
DHFR: Dihydrofolate reductase (DHFR, Homo sapiens, UniProt P00374)
HTR2B: 5-hydroxytryptamine receptor 2B (HTR2B, Homo sapiens, UniProt P41595)
FAAH: Fatty-acid amide hydrolase 1 (FAAH, Homo sapiens, UniProt O00519)
TOP2A: DNA topoisomerase 2-alpha (TOP2A, Homo sapiens, UniProt P11388)

SMILES	target	test	setting	IC50 [µM]
O=C(c1cc(C2CCNC2)[nH]n1)N1CCC(c2cccc(Cl)c2)C1 (stereo not drawn)	HTR2C	calcium signal, antagonist	–	8.5
O=C(C=Cc1ccc(O)c(O)c1)Oc1ccccc1	DHFR	enzyme activity, inhibitor, absorbance	–	15.4
O=[N+]([O-])c1cccc(NC(=S)NN=Cc2ccc(N3CCCCC3)cc2)c1	DHFR	enzyme activity, inhibitor	–	13.7
CC1CC2CN(C(C)C(=O)c3c[nH]c4ccccc34)CCN2C1 (stereo not drawn)	HTR2B	calcium signal, antagonist	–	2.25
S=C(NN=Cc1ccc(N2CCCCC2)cc1)Nc1ccc(Br)cc1	DHFR	enzyme activity, inhibitor	–	26.1
Cc1[nH]c2ccccc2c1SCCNC(=O)CN1CCC(C)C1 (stereo not drawn)	HTR2B	calcium signal, antagonist	–	3.68
O=c1cc(-c2ccc(O)cc2)oc2c([C@@H]3OC[C@H](O)[C@H](O)[C@H]3O)c(O)c([C@@H]3O[C@H](CO)[C@@H](O)[C@H](O)[C@H]3O)c(O)c12	Calcium/calmodulin-dependent protein kinase type II subunit alpha (CAMK2A, Homo sapiens, UniProt Q9UQM7)	enzyme activity, inhibitor	–	86.1
O=C(Nc1ccc(-c2ccc3ncccc3c2)cc1)C1CCN(S(=O)(=O)c2ccccc2Cl)CC1	FAAH	enzyme activity, inhibitor, fluorescence	–	0.0508
O=C1C(N2CCC(c3cn[nH]n3)C2)CCN1c1cccc(Cl)c1 (stereo not drawn)	HTR2B	calcium signal, antagonist	–	7.25
Fc1ccc(NC(=S)NN=Cc2ccc(N3CCCCC3)cc2)cc1	DHFR	enzyme activity, inhibitor	–	24.6
O=C(Nc1ccc(-c2ccc3cccnc3c2)cc1)C1CCN(S(=O)(=O)c2ccccc2Cl)CC1	FAAH	enzyme activity, inhibitor, fluorescence	–	0.0105
S=C(NCc1ccc(Cl)cc1)NN=Cc1ccc(N2CCCCC2)cc1	DHFR	enzyme activity, inhibitor	–	20.6
O=c1nc(SCc2cc(F)cc(C(F)(F)F)c2)nc(SCc2nc3ccccc3[nH]2)[nH]1	TOP2A	enzyme activity, inhibitor	–	31.7
S=C(NN=Cc1ccc(N2CCCCC2)cc1)Nc1ccccc1	DHFR	enzyme activity, inhibitor	–	15.6
O=C(C=Cc1ccc(O)c(O)c1)Oc1cccc2cccnc12	DHFR	enzyme activity, inhibitor, absorbance	–	13
CC(=O)Nc1ccc(Nc2nc(-c3sc(N)nc3C)cs2)cc1	Lysyl oxidase homolog 1 (LOXL1, Homo sapiens, UniProt Q08397)	enzyme activity, inhibitor, fluorescence	with preincubation	> 10
Cc1ccccc1NC(=O)C=Cc1ccc(O)c(O)c1	DHFR	enzyme activity, inhibitor, absorbance	–	1.1
S=C(NN=Cc1ccc(N2CCCCC2)cc1)Nc1ccc(Cl)cc1	DHFR	enzyme activity, inhibitor	–	18.4
Oc1cc(CN2CCN3CCCCC3C2)c2ccccc2c1 (stereo not drawn)	HTR2B	calcium signal, antagonist	–	0.586
S=C(NN=Cc1ccc(N2CCCCC2)cc1)Nc1cccc(Br)c1	DHFR	enzyme activity, inhibitor	–	30.2
Cc1[nH]c2ccccc2c1C(=O)C(C)N1CCC(c2nccn2C)C1 (stereo not drawn)	HTR2C	calcium signal, antagonist	–	2.61
Nc1nc(N)c(OCCCOc2ccccc2CCC(=O)O)c(-c2ccc(C(F)(F)F)cc2)n1	DHFR	enzyme activity, inhibitor	–	> 5
Cc1[nH]c2ccccc2c1SCCNC(=O)C1NCCC1C1CC1 (stereo not drawn)	HTR2B	calcium signal, antagonist	–	5.36
Cc1nc(CSc2nc(SCc3cc(F)cc(C(F)(F)F)c3)nc(=O)[nH]2)cs1	TOP2A	enzyme activity, inhibitor	–	55
CN(C(=O)c1cn[nH]n1)C1CCN(CCc2cccc(Cl)c2Cl)C1 (stereo not drawn)	HTR2B	calcium signal, antagonist	–	5.53
O=C(Nc1ccc(-c2ccnc3ccccc23)cc1)C1CCN(S(=O)(=O)c2ccccc2Cl)CC1	FAAH	enzyme activity, inhibitor, fluorescence	–	0.0887
O=c1nc(SCc2cc(F)cc(C(F)(F)F)c2)nc(SCc2cccc(C(F)(F)F)c2)[nH]1	TOP2A	enzyme activity, inhibitor	–	14.5
S=C(NN=Cc1ccc(N2CCCCC2)cc1)Nc1cccc(Cl)c1Cl	DHFR	enzyme activity, inhibitor	–	47.3
O=C(C=Cc1ccc(O)c(O)c1)OCc1ccccc1	DHFR	enzyme activity, inhibitor, absorbance	–	12.6
O=c1nc(SCc2ccc(C(F)(F)F)cc2)nc(SCc2ccc3sccc3c2)[nH]1	TOP2A	enzyme activity, inhibitor	–	16.3
